The test system of the data set is MS2 coat protein. The data set can be described thus: apparent Kd, MS2 coat protein; higher = weaker binding; RNA-MaP array; FMN 200 µM where present. The method, boiled down: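 The apparent Kd comes from binding curves fitted cluster by cluster, filtered, and summarised as a median. Those curves followed SNAP-549-labelled MS2 coat protein from 0.7 or 1.5 nM, doubling to 3 µM, on Illumina sequencing-chip clusters where stalled E. coli RNA polymerase had transcribed the designs, without and then with constant ligand. The buffer was 100 mM Tris-HCl pH 7.5, 80 mM KCl, 4 mM MgCl2, BSA, DTT, yeast tRNA and Tween-20, and green signal was normalised to red-channel RNA signal and control-cluster median Fmax.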

The mark [1] stands for this setting: designed as: OFF switch for flavin mononucleotide, no ligand.
Where [2] appears, read: ligand present: flavin mononucleotide, designed as: OFF switch for flavin mononucleotide.
Where [3] appears, read: designed as: ON switch for flavin mononucleotide, no ligand.
The mark [4] stands for this setting: ligand present: flavin mononucleotide, designed as: ON switch for flavin mononucleotide.

In general, apparent Kd refers to the concentration giving half-maximal binding under the conditions of the assay. As for “UUAAUUUUAUGAUAUUAUGACAUUAGAAGGCUGUACAUGUUGAUACAUGAGGAUCACCCAUGUAUAGAGGAUAUAGACAAUUUU”, the “apparent Kd” value was found to be 32.4 nM under setting [1] and 63.9 nM under setting [2].

Turning to “GCGCUAAAACAGAAGGCCAAAUACAUGAGGAUCACCCAUGUCGAAUCAUGGAGGAUAUGUUAUUAAUUACACGCAGAUGAGCGC”, the “apparent Kd” value was found to be 90.8 nM under setting [3] and 9.9 nM under setting [4].

Take “CACUGCAAUGUAGGAUAUCGACUGGAAUACAGUCGAGAAGGACAUGAGGAUCACCCAUGUCAUCCUAAUAAUAAAUAAGCAGUG”: the “apparent Kd” value is, setting by setting: under setting [1], 14.4 nM; under setting [2], 19.5 nM. For “GGUACUCAAAGAGUACCAAAACGAACAUGAGGAUCACCCAUGUAGGAUAUGCUACUCAAAGAGUAGCAGAAGGACAUGUGCCUA”, under setting [2], the “apparent Kd” value amounted to 122 nM. As for “UGUCCACAUGAGGAUCACCCAUGUCAGGAGGUGACAGGAUAUUGCGAAAAAAAAAAAAAGCAAGAAGGGUCUGAUU”, the “apparent Kd” value by setting is: under setting [3], 244 nM; under setting [4], 89.5 nM.

As to “AAAAAACAUGAGGAUCACCCAUGUGAGGAUAUGUAUAUCCCUAAAAAAGUGUGGGACUACAGAAGGCACUUGGA”, the “apparent Kd” value reads like this: under setting [1], 79.7 nM; under setting [2], 207 nM. On the same counts, the results for “CUGGGAUCAGUAGGAUAUGCCGGACAUGAGGAUCACCCAUGUAAGGCGUGCUUCCCUCACGUGCGGCAGAAGGGCUGCGUCACU” are 43.4 nM and 40 nM. In the same order, the values of “GGAUAGGACAGAGGAUAUACGUGCUAGAGAUACUAGCAAAAUUUCCGCACAUGAGGAUCACCCAUGUAGAAGGCUGUCCUAUCG” are 5.82 nM and 9.26 nM. In the same order, the values of “ACAUGAGGAUCACCCAUGUGAGGAUCUCCCAUGUUAUAUUUCAGAAGGCUCGUGUGUUUGAUGAGAGAGGAUAUGGAAUAUACG” are 73.7 nM and 49.7 nM. Take “CGUAGGAUGCAGAAGGCAUGAACAUGAGGAUCACCCAUGUGAAAACACAUGAGGAUAUGCAUCCUACGAAAAGUGCGAAAGCAC”: the “apparent Kd” value was found to be 5.89 nM under setting [3] and 4.69 nM under setting [4]. Turning to “UGAUCGAGAGAUCUUAGAUUCUGGUAGGAUAUACAUUAUGUAUGAUAUACAUGAGGAUCACCCAUGUAGAAGGACUAGAGUCUA”, the “apparent Kd” value by setting is: under setting [1], 6.2 nM; under setting [2], 9.39 nM.

As for “GCGUGUAUAAGAUUUAUAAAACAGUCAGAAGGUGAUAAGACGACAUGAGGAUCACCCAUGUAAUUCAAGGAUAUGAUAAUACGC”, the “apparent Kd” value reads like this: under setting [3], 53.8 nM; under setting [4], 13.3 nM. Turning to “GGUGCACGCACAGGAUAUCCGGCGGAGCUCGUCGGAGAAGGGUGACAUGAGGAUCACCCAUGUACGUGCAAUCCAGUUUGAGAG”, the “apparent Kd” value under setting [3] was determined as 23.8 nM and the “apparent Kd” value under setting [4] came out at 28.3 nM. As for “GUUGUGUCAGGAUAUACGUUUGUUUUUUUUUUUGUUGUUUAGUAGAAGGGACAUGAGGAUCACCCAUGUUUGUU”, the “apparent Kd” value under setting [1] is 25.7 nM and the “apparent Kd” value under setting [2] worked out at 28.2 nM.

On to “AAUAUGUUGCAGAAGGCUAUAUUUUUUUAGUACCUCAUGACAUGAGGAUCACCCAUGUUUUUGUUGGAGGAUAUGCAAUAUAUU”, for which the “apparent Kd” value under setting [1] was determined as 8.07 nM and the “apparent Kd” value under setting [2] is 7.56 nM. Consider “UCAUAUAUACAAGGAUAUCAAUUAUUUACACAUCCUACAUGAGGAUCACCCAUGUUUUAAUAUAUUGAGAAGGUGUAAUGUCGG”, for which the “apparent Kd” value reads like this: under setting [3], 24.9 nM; under setting [4], 31.9 nM.

For the sequence “GUAGCAUACCAAGGAUAUUUAGGGCUUUGAUAGACAUGAGGAUCACCCAUGUGGCGUUAGUCAAGGGAGAAGGUGGUAUGCUAC”, the “apparent Kd” value by setting is: under setting [3], 22.6 nM; under setting [4], 14.5 nM. With “GGUACUCAAAGAGUACCAAUACGAACAUGAGGAUCACCCAUGUAGGAUAUGCUACUCAAAGAGUAGCAGAAGGAUAUGAUGUAU”, the “apparent Kd” value was found to be 39.7 nM under setting [1] and 44.9 nM under setting [2].

For the sequence “ACGCAGCUGGGUAAGGAUAUCGGUGGUAAAACAUGAGGAUCACCCAUGUCCGAAGCUCGGACCUCCGAGAAGGUGCCCGGCUGCG”, the “apparent Kd” value was determined as 8.17 nM under setting [3] and 8.14 nM under setting [4]. For “UGUGUGUGACAGGAUAUGCUGGUUGUGAGACGGGUAGAAGGGUCUACAUGAGGAUCACCCAUGUGGCCGGUUGG”, the “apparent Kd” value by setting is: under setting [1], 23.1 nM; under setting [2], 20.6 nM.
